In experiment [1] the target is C-C chemokine receptor type 5 (Homo sapiens, UniProt P51681). In words: Inhibitory concentration for displacement of [125I]-MIP-1 alpha from recombinant human CC chemokine receptor 5 (CCR5) expressed in CHO cell. The class given is cell-based. The method in brief: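 Competitive binding to CCR5 on CHO cell membranes, read as displacement of [125I]-labeled MIP-1α. IC50 values are means of triplicate determinations. Standard errors were normally <15% within an assay. Assay-to-assay variation was within ±2-fold, judged from a standard compound.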
Background: In a radioligand displacement assay an active substance lowers the binding of a labelled ligand.

The subject of experiment [2] is HeLa. In words: Antiviral activities in a cell culture HIV-1 infectivity inhibition assay using HeLa cells plus 50% normal human serum. Format: functional.
In experiment [3] the test system is HeLa. Description: Antiviral activities in a cell culture HIV-1 infectivity inhibition assay using HeLa cells. Format: functional. The following applies: Homo sapiens.

C-C chemokine receptor type 5, sequence (P51681 whole entry): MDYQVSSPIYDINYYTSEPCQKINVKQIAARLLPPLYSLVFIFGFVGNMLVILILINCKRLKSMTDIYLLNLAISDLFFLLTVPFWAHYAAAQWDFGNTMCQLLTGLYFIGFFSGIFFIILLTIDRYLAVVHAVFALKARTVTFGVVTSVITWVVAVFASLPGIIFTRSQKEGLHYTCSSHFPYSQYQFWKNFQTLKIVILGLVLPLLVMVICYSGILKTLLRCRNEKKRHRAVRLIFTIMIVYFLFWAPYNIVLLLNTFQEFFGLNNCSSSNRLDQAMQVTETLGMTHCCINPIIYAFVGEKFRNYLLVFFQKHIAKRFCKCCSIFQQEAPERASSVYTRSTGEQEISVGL

For `CCn1nc(Cc2ccc(OC)cc2)cc1C1CCN(C[C@H]2CN([C@@H](C(=O)O)C3CCCCC3)C[C@@H]2c2cccc(F)c2)CC1`, in experiment [1], the IC50 was determined as 1.1 nM. For the same compound, the IC90 with HeLa [2] is 33 nM; with HeLa [3] it was less than 0.14 nM.
Taken in the same sequence, the figures for `CCn1nc(CC2CCCCC2)cc1C1CCN(C[C@H]2CN([C@@H](C(=O)O)C(C)(C)C)C[C@@H]2c2cccc(F)c2)CC1` were 1.1 nM, 300 nM and 3.7 nM.
Taken in the same sequence, the figures for `CCn1nc(Cc2ccc(S(C)(=O)=O)cc2)cc1C1CCN(C[C@H]2CN([C@@H](C(=O)O)C3CCCCC3)C[C@@H]2c2cccc(F)c2)CC1` were 2.3 nM, 11 nM and 0.4 nM.
Regarding `CCn1nc(Cc2ccc(OCc3ccccc3)cc2)cc1C1CCN(C[C@H]2CN([C@@H](C(=O)O)C(C)(C)C)C[C@@H]2c2cccc(F)c2)CC1`, the IC50 in experiment [1] worked out at 1.1 nM. Further, the IC90 is 300 nM with HeLa [2] and 3.7 nM in the experiment on HeLa [3].
`CCn1nc(Cc2ccc(OC3CC3)cc2)cc1C1CCN(C[C@H]2CN([C@@H](C(=O)O)C(C)(C)C)C[C@@H]2c2cccc(F)c2)CC1`: in experiment [1], the IC50 worked out at 0.4 nM. For the same compound, the values for the IC90 in the experiment on HeLa [2] and in the experiment on HeLa [3] were 33 nM and less than 0.14 nM, respectively.
The like results for `CC[C@H](C)[C@H](C(=O)O)N1C[C@H](CN2CCC(c3cc(Cc4ccc(-c5ccccc5)cc4)nn3CC)CC2)[C@@H](c2cccc(F)c2)C1` were, in that order, 0.3 nM, 33 nM and 0.4 nM.
Taken in the same sequence, the figures for `CCn1nc(Cc2ccc(OC)cc2)cc1C1CCN(C[C@H]2CN([C@@H](C(=O)O)C(C)C)C[C@@H]2c2cccc(F)c2)CC1` were 1.3 nM, 100 nM and 0.4 nM.
Regarding `CC[C@@H](C)[C@H](C(=O)O)N1C[C@H](CN2CCC(c3cc(Cc4ccc(OC(F)F)cc4)nn3CC)CC2)[C@@H](c2cccc(F)c2)C1`, the IC50 in experiment [1] amounted to 0.6 nM. Besides, the IC90 with HeLa [2] was 11 nM; with HeLa [3], less than 0.14 nM.
Taken in the same sequence, the figures for `CC[C@H](C)[C@H](C(=O)O)N1C[C@H](CN2CCC(c3cc(Cc4cccc(OC)c4)nn3CC)CC2)[C@@H](c2cccc(F)c2)C1` were 1.2 nM, 100 nM and less than 0.14 nM.
For `CCCCOc1ccc(Cc2cc(C3CCN(C[C@H]4CN([C@@H](C(=O)O)[C@H](C)CC)C[C@@H]4c4cccc(F)c4)CC3)n(CC)n2)cc1`, in experiment [1], the IC50 came out at 0.8 nM. Besides, the IC90 with HeLa [2] was 100 nM; in the experiment with HeLa [3], 3.7 nM.
Taken in the same sequence, the figures for `CCn1nc(Cc2ccc(O)cc2)cc1C1CCN(C[C@H]2CN([C@@H](C(=O)O)C(C)C)C[C@@H]2c2cccc(F)c2)CC1` were 0.6 nM, 33 nM and 1.2 nM.
With `CC[C@H](C)[C@H](C(=O)O)N1C[C@H](CN2CCC(c3cc(Cc4ccc(OC)c(C#N)c4)nn3CC)CC2)[C@@H](c2cccc(F)c2)C1`, the IC50 in experiment [1] came out at 0.5 nM. Also, the IC90 in the experiment on HeLa [2] was 33 nM; with HeLa [3], less than 0.14 nM.
Taken in the same sequence, the figures for `CC[C@@H](C)[C@H](C(=O)O)N1C[C@H](CN2CCC(c3cc(Cc4ccc(S(=O)(=O)c5ccccc5)cc4)nn3CC)CC2)[C@@H](c2cccc(F)c2)C1` were 1.1 nM, 33 nM and 0.4 nM.
Taken in the same sequence, the figures for `CC[C@@H](C)[C@H](C(=O)O)N1C[C@H](CN2CCC(c3cc(Cc4ccc5ccccc5c4)nn3CC)CC2)[C@@H](c2cccc(F)c2)C1` were 0.2 nM, 300 nM and less than 0.14 nM.
For `CC[C@@H](C)[C@H](C(=O)O)N1C[C@H](CN2CCC(c3cc(Cc4ccc(C(C)(C)C)cc4)nn3CC)CC2)[C@@H](c2cccc(F)c2)C1`, the concentration for half-maximal inhibition (IC50) in experiment [1] stood at 0.8 nM. Also, the IC90 with HeLa [2] worked out at 300 nM; in the experiment with HeLa [3] it was 1.2 nM.
In the case of `CC[C@H](C)[C@H](C(=O)O)N1C[C@H](CN2CCC(c3cc(Cc4ccc(OCC(F)(F)F)cc4)nn3CC)CC2)[C@@H](c2cccc(F)c2)C1`, in experiment [1], the IC50 stood at 0.6 nM. In addition, the IC90 stood at 33 nM in the experiment with HeLa [2] and 0.4 nM with HeLa [3].

What is called IC50 is the concentration that gives 50% inhibition. Broadly, the IC90 is the point of the concentration-response curve where the effect stands at 90%.

(Values after ChEMBL document CHEMBL1147446, “Antagonists of human CCR5 receptor containing 4-(pyrazolyl)piperidine side chains. Part 3: SAR studies on the benzylpyrazole segment” (Bioorg Med Chem Lett, 2004).)
